The full list was thinned out, with hits kept by preference.
NALP3 yeast inh: inhibitors of NALP3 inflammasome in yeast; AID 2825; actives 0.39% (n = 330,000); Yeast reconstituted NLRP3/ASC/caspase-1, beta-gal luminescence, 24 h; inhibition, % at 10 µM;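 active means inhibition of 50% or more; inactive means inhibition below 50%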
Calb FLC: C. albicans growth modulation with fluconazole | C. albicans CaCi-2 + fluconazole, Alamar Blue growth, 48 h | growth inhibition, % (concentration not given with the values) | actives 0.57% (n = 300,000) | AID 1979;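 active means growth inhibition above about 58% in most replicates, limit read from the data, passing the limit was not always enough; inconclusive means exactly half the replicates above a set limit; inactive means most replicates below a set limit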;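 further: all wells also contain fluconazole at 8 µg/ml as a sub-toxic cotreatment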
T cruzi inh: blocks replication of Trypanosoma cruzi | T. cruzi beta-gal in NIH3T3, luminescence, 90 h | inhibition, % (test concentration not listed) | actives 1.4% (n = 300,000) | AID 1885;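 active means mean inhibition across valid replicates above about 55%, limit read from the data; inconclusive means mean below that limit but half or more replicates reach it; inactive means mean below it, under half of replicates reach it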;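 further: signal also drops with host cell toxicity which is not excluded here; higher percent means less beta-gal luminescence so fewer parasites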
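Assay system: NIH/3T3 fibroblasts plus reporter T. cruzi. Amount: NIH/3T3 cells, 5,000 per well. Buffer or medium: DMEM, 2% fetal bovine serum. Doses: compound pinned at 50 nL/well, DMSO. Schedule: ≥90 h infection period, 3 h prior cell attachment. Signal: luminescent β-galactosidase signal after 60 min lysis. Read-out: parasite load inhibition, %.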
PolyA inh: blocks polyadenylation in yeast reporter cells | S. cerevisiae SKY197-pL101 polyadenylation reporter, beta-gal luminescence; efflux-impaired pdr1/pdr3 knockout yeast; score 100 = 6 SD above DMSO | AID 1875 | activity score, % at 12 µM | actives 0.02% (n = 300,000);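 active means lowest replicate activity score at least 50, where 100 means six control SD above control mean; inconclusive means lowest score under 50 but half or more replicates reach 50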;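 further: yeast exposed to compound for 9 h at 30 °C; higher score means more reporter readthrough which indicates perturbed polyadenylation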
Lmaj promast: reduces viability of Leishmania major promastigotes | inhibition, % at 10 µM | actives 9% (n = 200,000) | resazurin fluorescence viability; in the data active means inhibition above about 50%;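 further: promastigotes grown with compound for 44 hours at 28 °C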
NALP1 yeast inh: inhibitors of NALP1 inflammasome in yeast; S. cerevisiae NALP1/ASC/caspase-1 growth, X-gal OD620, 72 h; inhibition, % at 10 µM; actives 0.61% (n = 280,000); in the data active means inhibition mostly above about 24%, no sharp cut-off; inactive means mostly below about 32%
Large screens that a line does not name were inactive.

Cc1ccc(C)c(NC(=O)C2CCCN(S(=O)(=O)c3ccc4[nH]c(=O)ccc4c3)C2)c1 (stereo not given)	none (no result: Lmaj promast)
O=C(c1ccc(S(=O)(=O)Nc2ccc(F)cc2)cc1)N1CCN(c2ccccn2)CC1	Lmaj promast 99
NCC(=O)Nc1ccc(Cl)cc1C(=O)c1ccc[nH]1	none (no result: Lmaj promast)
Clc1ccc(N/N=C/c2cccnc2)cc1	Lmaj promast 62
COc1cccc(/C=N/NC(=O)CSc2ccccc2C)c1OC	none
CCOC(=O)COc1ccc(/C=C2\NC(=S)N(CC)C2=O)cc1	Lmaj promast 97.4
CCc1nc(Nc2ccncc2)c2oc3ccccc3c2n1	Calb FLC 85, T cruzi inh 66, Lmaj promast 100
O=C(O)c1cc([N+](=O)[O-])cc2c1nnn2O	none
Cc1ccccc1OCc1nnc(SCc2cc(=O)[nH]c3ccccc23)n1-c1ccccc1	Lmaj promast 75
O=C(Nc1nc(-c2ccccc2)c(-c2ccccc2)s1)c1ccc(S(=O)(=O)N2CCCC2)cc1	Lmaj promast 98
COc1ccc(-n2nnnc2SCC(=O)Nc2ccccc2N2CCOCC2)cc1	Lmaj promast 99
C=CCn1c(SCC(=O)NCc2ccccc2)nnc1C1CCCCC1	PolyA inh inconclusive, Lmaj promast 77.7
CCOC(=O)C1(Cc2cccc(OC)c2)CCN(CC2CC=CCC2)CC1 (stereo not given)	Lmaj promast 92
Cc1ccc(S(=O)(=O)Nc2cc(C(=O)NCCN(C)C)ccc2N2CCCC2)cc1	none (no result: Lmaj promast)
CN(C)CCN1CCc2ccccc21	Lmaj promast 78 (no result: NALP1 yeast inh)
Cc1c(C(=O)N2CC3(CC(c4cccc(NC(=O)CC(c5ccccc5)c5ccccc5)c4)=NO3)C[C@@H]2C(N)=O)cc([N+](=O)[O-])cc1[N+](=O)[O-] (stereo not given in full)	T cruzi inh 67 (no result: Lmaj promast, NALP1 yeast inh)
COc1ccc(-c2nc3cc(NC(=O)Cc4ccc(OC)c(OC)c4)ccc3o2)cc1	none
Cc1cccc(NS(=O)(=O)c2ccc3nc(-c4ccccc4)[nH]c3c2)c1C	Lmaj promast 59.2
Cc1ccc(CSc2ncnc3onc(C)c23)cc1	none (no result: Lmaj promast)
O=C1C=CN2CCCCC2CC1 (stereo not given)	none (no result: Calb FLC, T cruzi inh, PolyA inh, Lmaj promast, NALP1 yeast inh)
COC(=O)c1cn(CC(=O)NC2CCCCC2)c2ccccc12	Calb FLC 100
O=C(NC1=NCCS1)c1sc2cc(Cl)cc(Cl)c2c1Cl	Lmaj promast 76
Clc1ccc(-c2nnn(Cc3nc4ccccc4s3)n2)cc1	none
Cc1cccc(OCCCN2CCCCCC2)c1	Lmaj promast 98
CCOC(=O)/C(C#N)=C/c1cc2ccccc2nc1N1CCOCC1	none
COc1cc(C(=O)NCC(=O)N/N=C/c2ccc(OC(=O)c3ccco3)cc2)cc(OC)c1OC	none
O=C(Nc1ccc(-c2nnc3n2CCCCC3)cc1)c1cc2ccccc2o1	none
CSc1ncc(CN2CCCC(C(=O)c3ccc(C(C)(C)C)cc3)C2)cn1 (stereo not given)	Lmaj promast 88.5
CCOC(=O)C1CCN(Cc2ccc(OC)c(OCc3ccccc3)c2)CC1	none (no result: Lmaj promast)
COc1ccccc1C(=O)NNC(=S)NC(=O)c1cccs1	T cruzi inh inconclusive (no result: Lmaj promast)
COc1ccc(-c2c(NC(=O)c3ccco3)oc3c(C)cccc3c2=O)cc1OC	none (no result: Lmaj promast)
C(=N\Nc1nc2ccccc2[nH]1)/c1c[nH]c2ccccc12	T cruzi inh inconclusive, Lmaj promast 99
COCc1cc(Sc2ccc(Cl)cc2Cl)nc(-c2ccccc2)n1	none
C[C@H](NC(=O)CCC1CCC(=O)N1)c1ccccc1 (stereo not given in full)	none (no result: Lmaj promast, NALP1 yeast inh)
C[C@H](NC(=O)[C@@H]1CCC(=O)N1Cc1ccco1)c1ccccc1	none
Cc1ccccc1CCN(C(=O)Cn1nnc2ccccc21)C(C(=O)NCC1CCCO1)c1nc2ccccc2n1C (stereo not given)	none
CCN1CCn2c3c(c4cc(Cl)ccc42)CCCC31 (stereo not given)	Lmaj promast 54
O=C(Nc1nc2c(Cl)ccc(Cl)c2s1)C1CC1	none (no result: Lmaj promast)
COc1ccc(C(=O)Nc2ccc(S(=O)(=O)N3CCCC3)cc2)c(OC)c1	T cruzi inh 77.4
OCC1(CCOc2ccccc2)CCN(Cc2cccn2-c2ncccn2)CC1	none
COc1ccc(C2NS(=O)(=O)OCC2C)cc1 (stereo not given)	none (no result: Lmaj promast)
Cc1cc(C)c(NC(=O)C2CCCN(S(=O)(=O)c3c(C)noc3/C=C/N(C)C)C2)c(C)c1 (stereo not given)	none (no result: Lmaj promast)
Cc1ccc(NC(=O)CSc2nnc(-c3n[nH]c4ccccc34)n2-c2ccccc2)c(C)c1	Lmaj promast 53
Cc1nc2ccccc2c(C)c1CC(=O)OC(C)C(=O)NC1(C#N)CCCCC1 (stereo not given)	none (no result: Lmaj promast, NALP1 yeast inh)
CCN(CC)C(=O)COc1ccc2c(-c3ccc(OC)cc3)cc(=O)oc2c1	none (no result: Lmaj promast)
NC(=O)c1c(NC(=O)c2ccccc2C(=O)O)sc2c1CCCC2	T cruzi inh inconclusive (no result: Lmaj promast)
COc1ccc(Cn2c(SCc3cc(C)ccc3C)nc3cc(OC)c(OC)cc3c2=N)cc1	T cruzi inh 59, Lmaj promast 101
COc1cc2[nH]c(=O)c(C(=O)NCCCN3CCOCC3)c(O)c2cc1OC	none
COc1ccccc1-c1cc(C(F)(F)F)nc(S(=O)(=O)CCCC(=O)N2CCOCC2)n1	Lmaj promast 100.5
COc1ccc(/C=C\C(=O)c2c(O)ccc3c(C)cc(=O)oc23)cc1	Lmaj promast 100
O=Cc1s/c(=N\S(=O)(=O)c2ccccc2)n(CCCCl)c1Cl	T cruzi inh 81 (no result: NALP3 yeast inh)
COCC(=O)N1CCC(Oc2ccc(C(=O)NCCCC3CCCC3)cc2)CC1	none (no result: Lmaj promast)
Cc1onc(-c2ccc(Cl)cc2Cl)c1-c1csc(N/N=C/c2ccccc2Cl)n1	T cruzi inh 62 (no result: Lmaj promast)
Cc1cc(C)c(CN2CCC(CO)(CCOc3ccccc3)CC2)cc1C	Lmaj promast 60
CCN(CC)C(=O)CSc1nc2ccccc2c(=O)n1-c1cccc(OC)c1	none
Cn1c(SCC(=O)Nc2ccc(Br)cn2)nnc1C1CC1	none (no result: Calb FLC, Lmaj promast)
Cc1cccn2cc(CCNC(=O)c3cccs3)nc12	none (no result: Lmaj promast, NALP1 yeast inh)
Fc1ccccc1-c1csc(=Nc2cccnc2)n1CCCn1ccnc1	Lmaj promast 76
CC(=O)Nc1ccc(CN2CCN(c3cccc(C(F)(F)F)c3)CC2)cc1	Lmaj promast 91
O=C(Nc1ccc2oc(-c3cccnc3)nc2c1)c1ccc([N+](=O)[O-])o1	Lmaj promast 100 (no result: NALP3 yeast inh)
Cc1ccc(N2CCN(C(=O)N3CCCC3)CC2)cc1Cl	none
CC(Oc1ccc(Br)cc1)C(=O)Nc1ccc(S(=O)(=O)N(C)C2CCN(C)CC2)cc1 (stereo not given)	T cruzi inh 56 (no result: Lmaj promast, NALP1 yeast inh)
Cc1c(C(=O)Nc2cccc([N+](=O)[O-])c2)csc1-c1ccccc1	T cruzi inh 59.6

Screens from PubChem BioAssay.
